Test results: ChEMBL document CHEMBL1806375, “Synthesis, molecular modeling and bio-evaluation of cycloalkyl fused 2-aminopyrimidines as antitubercular and antidiabetic agents” (Bioorg Med Chem Lett, 2011)
Converted amounts (≈) assume the structure as drawn.

Columns and labels:
[1] = system: Mycobacterium tuberculosis; assay: Antimycobacterial activity against Mycobacterium tuberculosis H37Rv after 30 days by agar microdilution method; format: functional
Summary of the method: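 Virulent M. tuberculosis H37Rv strain tested by agar microdilution. Isoniazid and ethambutol served as reference drugs. Read-out is the MIC.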

[2] = biological target: T1, Glycogen phosphorylase, liver form (Rattus norvegicus) (UniProt P09811); assay: Inhibition of Wistar rat liver glycogen phosphorylase at 100 uM after 30 mins
T1 sequence (whole entry): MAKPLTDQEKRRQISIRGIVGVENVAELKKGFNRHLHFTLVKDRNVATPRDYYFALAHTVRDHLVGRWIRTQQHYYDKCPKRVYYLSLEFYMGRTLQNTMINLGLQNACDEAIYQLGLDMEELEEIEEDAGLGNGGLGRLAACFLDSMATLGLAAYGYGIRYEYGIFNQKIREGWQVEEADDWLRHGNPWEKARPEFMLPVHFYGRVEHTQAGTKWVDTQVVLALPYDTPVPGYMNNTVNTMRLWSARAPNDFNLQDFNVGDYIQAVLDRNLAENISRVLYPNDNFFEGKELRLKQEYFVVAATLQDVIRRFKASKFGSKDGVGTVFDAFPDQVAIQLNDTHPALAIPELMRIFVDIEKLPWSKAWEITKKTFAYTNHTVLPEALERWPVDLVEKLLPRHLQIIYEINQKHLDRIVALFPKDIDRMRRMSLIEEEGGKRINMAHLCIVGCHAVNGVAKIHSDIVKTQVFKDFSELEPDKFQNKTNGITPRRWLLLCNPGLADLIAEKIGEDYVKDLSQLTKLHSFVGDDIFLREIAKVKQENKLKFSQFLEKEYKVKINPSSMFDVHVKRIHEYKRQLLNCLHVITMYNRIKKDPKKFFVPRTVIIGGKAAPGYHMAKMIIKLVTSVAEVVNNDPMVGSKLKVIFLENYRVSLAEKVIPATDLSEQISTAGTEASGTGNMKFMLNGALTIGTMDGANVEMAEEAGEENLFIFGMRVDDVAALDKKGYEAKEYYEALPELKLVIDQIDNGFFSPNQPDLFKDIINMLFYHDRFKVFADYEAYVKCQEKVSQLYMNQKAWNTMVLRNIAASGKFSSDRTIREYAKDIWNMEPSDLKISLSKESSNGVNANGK

Rattus norvegicus = species: Rattus norvegicus; assay: Inhibition of albino rat intestine alpha-glucosidase using p-nitrophenyl-alpha-D-glucopyranoside as substrate at 100 uM
[3] = system: Mycobacterium tuberculosis; assay: Antimycobacterial activity against Mycobacterium tuberculosis H37Rv infected in mouse bone marrow macrophages assessed as intracellular growth inhibition after 4 days; format: functional
Vero = assay: Cytotoxicity against african green monkey Vero cells at 10 times MIC of Mycobacterium tuberculosis H37Rv after 24 hrs by MTS assay; format: cell-based; conditions: chlorocebus sabaeus
[4] = Cytotoxicity against mouse bone marrow macrophages at 10 times MIC after 48 hrs by MTS assay; format: cell-based; conditions: macrophage
[5] = system: Mycobacterium tuberculosis; assay: Antimycobacterial activity against Mycobacterium tuberculosis H37Rv infected in mouse bone marrow macrophages assessed as intracellular growth inhibition at 3.12 ug/ml after 4 days; format: functional; conditions: 96 h, read-out: GI

Row | SMILES | MIC [1] [µg/mL] | inhibition (Rattus norvegicus) [%] | other results
1 | Nc1nc2c(c(-c3ccc(F)cc3)n1)CCC/C2=C\c1ccc(F)cc1 | 12.5 (≈ 35.8 µM) |  | 
2 | COc1ccc(/C=C2\CCCc3c2nc(N)nc3-c2ccc(OC)cc2)cc1 | > 12.5 |  | inhibition [2]: -10%
3 | Nc1nc2c(c(-c3ccc4ccccc4c3)n1)CCC/C2=C\c1ccc2ccccc2c1 | 6.25 (≈ 15.1 µM) | -6 | inhibition [2]: -5%
4 | Nc1nc2c(c(-c3ccc(Cl)cc3)n1)CCC/C2=C\c1ccc(Cl)cc1 | > 12.5 |  | 
5 | COc1ccc(/C=C2\CCCCc3c2nc(N)nc3-c2ccc(OC)c(OC)c2)cc1OC | 6.25 (≈ 14 µM) | -6.4 | 
6 | NNC(=O)c1ccncc1 [ISONIAZID] | 0.75 (≈ 5.47 µM) |  | growth inhibition (GI) [3]: >=99%
7 | Nc1nc2c(c(-c3ccc(Br)cc3)n1)CCC/C2=C\c1ccc(Br)cc1 | 12.5 (≈ 26.5 µM) |  | 
8 | Nc1nc2c(c(-c3ccc(OCc4ccccc4)cc3)n1)CCC/C2=C\c1ccc(OCc2ccccc2)cc1 | > 12.5 |  | inhibition [2]: -0.87%
9 | COc1cc(/C=C2\CCCCc3c2nc(N)nc3-c2cc(OC)c(OC)c(OC)c2)cc(OC)c1OC | > 12.5 |  | 
10 | Nc1nc2c(c(-c3ccccc3)n1)CCCC/C2=C\c1ccccc1 | > 12.5 | -0.07 | 
11 | COc1ccc(/C=C2\CCCCc3c2nc(N)nc3-c2ccc(OC)cc2)cc1 | > 12.5 |  | 
12 | Nc1nc2c(c(-c3ccc(Br)cc3)n1)CCCC/C2=C\c1ccc(Br)cc1 | > 12.5 | -5.86 | 
13 | Nc1nc(Cc2ccco2)c2c(n1)/C(=C/Cc1ccco1)CCC2 | > 12.5 |  | 
14 | COc1ccc(/C=C2\CCCc3c2nc(N)nc3-c2ccc(OC)c(OC)c2)cc1OC | > 12.5 |  | 
15 | Nc1nc2c(c(-c3ccccc3)n1)CCC/C2=C\c1ccccc1 | 6.25 (≈ 19.9 µM) |  | inhibition [2]: -6.1%
16 | Nc1nc2c(c(-c3ccc(Cl)cc3)n1)CCCC/C2=C\c1ccc(Cl)cc1 | > 12.5 | 11.4 | 
17 | Nc1nc2c(c(-c3cccc4ccccc34)n1)CCC/C2=C\c1cccc2ccccc12 | 12.5 (≈ 30.2 µM) | 13.7 | inhibition [2]: 11.3%
18 | Nc1nc2c(c(-c3ccc4ccccc4c3)n1)CCCC/C2=C\c1ccc2ccccc2c1 | 3.12 (≈ 7.3 µM) |  | Activity (Vero): Non-toxic; Activity [4]: Non-toxic; inhibition of growth at 3.12 µg/mL [5]: 58%
19 | CC[C@@H](CO)NCCN[C@@H](CC)CO [ETHAMBUTOL] | 3.25 (≈ 15.9 µM) |  | 
20 | COc1cc(/C=C2\CCCc3c2nc(N)nc3-c2cc(OC)c(OC)c(OC)c2)cc(OC)c1OC | > 12.5 |  | 
21 | Nc1nc(Cc2ccco2)c2c(n1)/C(=C/Cc1ccco1)CCCC2 | > 12.5 | -4.87 | inhibition [2]: 34.3%
22 | Nc1nc2c(c(-c3cccc4ccccc34)n1)CCCC/C2=C\c1cccc2ccccc12 | > 12.5 |  | 
